The text below walks through data of ChEMBL document CHEMBL4118188, “A small diversity library of α-methyl amide analogs of sulindac for probing anticancer structure-activity relationships” (Bioorg Med Chem Lett, 2018).

The first experiment deals with HT-29. Description: Growth inhibition of human HT-29 cells measured after 72 hrs by Celltiter-Glo reagent based assay. The class given is functional. The note with it: HT-29, 72 h. For orientation: ATP-based viability assays read luminescence as a measure of living cells.
With `COc1cc(/C=C2/C(C)=C(C(C)C(=O)NCc3ccccc3)c3cc(F)ccc32)cc(OC)c1OC` (stereo not given), the CC50 (in general, the concentration at which the toxic effect on the cells reaches its halfway point) was found to be 2.77 µM.
Regarding `CSc1ccc(/C=C2/C(C)=C(C(C)C(=O)N(CCCNC(C)C)C(C)C)c3cc(F)ccc32)cc1` (stereo not given), it took 1.26 µM to reach half-maximal cytotoxicity (CC50).
Same read-out and setting: as for `CSc1ccc(/C=C2/C(C)=C(C(C)C(=O)N(CCNC(C)C)C(C)C)c3cc(F)ccc32)cc1` (stereo not given), the figure is 1.5 µM.
Compound `CSc1ccc(/C=C2/C(C)=C(C(C)C(=O)N3CCN(CCN(C)C)CC3)c3cc(F)ccc32)cc1` (stereo not given) returned a CC50 of 2.02 µM.

The subject of another experiment is PC-3. Nature of the experiment: Growth inhibition of human PC3 cells measured after 72 hrs by Celltiter-Glo reagent based assay. The class given is functional. The note with it: PC-3, 72 h.
`COc1cc(/C=C2/C(C)=C(C(C)C(=O)NCc3ccccc3)c3cc(F)ccc32)cc(OC)c1OC` (stereo not given) registered a CC50 of 4.92 µM.
In the case of `CSc1ccc(/C=C2/C(C)=C(C(C)C(=O)N(CCCNC(C)C)C(C)C)c3cc(F)ccc32)cc1` (stereo not given), it took 3.18 µM to reach half-maximal cytotoxicity (CC50).
Consider `CSc1ccc(/C=C2/C(C)=C(C(C)C(=O)N(CCNC(C)C)C(C)C)c3cc(F)ccc32)cc1` (stereo not given), for which the half-maximal cytotoxic concentration (CC50) is 3.91 µM. The CC50 values of the last two compounds are within 1.5-fold of each other.
In the case of `CSc1ccc(/C=C2/C(C)=C(C(C)C(=O)N3CCN(CCN(C)C)CC3)c3cc(F)ccc32)cc1` (stereo not given), the CC50 came to 5.98 µM.

Another experiment has as its system MDA-MB-231. Nature of the experiment: Growth inhibition of human MDA-MB-231 cells measured after 96 hrs by Celltiter-Glo reagent based assay. The class given is functional. The note with it: MDA-MB-231, 96 h.
Compound `COc1cc(/C=C2/C(C)=C(C(C)C(=O)NCc3ccccc3)c3cc(F)ccc32)cc(OC)c1OC` (stereo not given) gave a CC50 of 3.81 µM.
Same read-out and setting: the same measure for `CSc1ccc(/C=C2/C(C)=C(C(C)C(=O)N(CCCNC(C)C)C(C)C)c3cc(F)ccc32)cc1` (stereo not given): 2.91 µM.
Compound `CSc1ccc(/C=C2/C(C)=C(C(C)C(=O)N(CCNC(C)C)C(C)C)c3cc(F)ccc32)cc1` (stereo not given) yielded a CC50 of 3.83 µM. This CC50 and that of the compound before are within 1.5-fold of each other.
Turning to `CSc1ccc(/C=C2/C(C)=C(C(C)C(=O)N3CCN(CCN(C)C)CC3)c3cc(F)ccc32)cc1` (stereo not given), half-maximal cytotoxicity (CC50) was put at 3.77 µM.

Test system in another experiment: not listed separately
Nature of the experiment: Growth inhibition of mouse CPC300 cells measured after 72 hrs by Celltiter-Glo reagent based assay. The class given is functional.
Settings: not given; call rule not given here
Summed up:
(§1)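 Cell line sources: Raji is a Burkitt's lymphoma line (FAB L3); Jurkat E6-1 is an acute T-cell leukemia line; REH is a patient-derived precursor B-cell ALL line expressing only wild-type MLL and wild-type AF4; 697 was established from bone marrow of children with relapsed ALL; CPC300 derives from a mouse model of choroid plexus carcinoma.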
`COc1cc(/C=C2/C(C)=C(C(C)C(=O)NCc3ccccc3)c3cc(F)ccc32)cc(OC)c1OC` (stereo not given): the EC50 – broadly, the midpoint of the concentration-response curve – is reported as “Not Active”.
For `CSc1ccc(/C=C2/C(C)=C(C(C)C(=O)N(CCCNC(C)C)C(C)C)c3cc(F)ccc32)cc1` (stereo not given), the 50% effective concentration (EC50) entry is “Not Active”.
Same read-out and setting: the same measure for `CSc1ccc(/C=C2/C(C)=C(C(C)C(=O)N(CCNC(C)C)C(C)C)c3cc(F)ccc32)cc1` (stereo not given): “Not Active”; for `CSc1ccc(/C=C2/C(C)=C(C(C)C(=O)N3CCN(CCN(C)C)CC3)c3cc(F)ccc32)cc1` (stereo not given): “Not Active”.

Test system in another experiment: not listed separately
Nature of the experiment: Growth inhibition of human NALM16 cells measured after 72 hrs by Celltiter-Glo reagent based assay. The class given is functional.
Settings: not given
`CSc1ccc(/C=C2/C(C)=C(C(C)C(=O)N(CCNC(C)C)C(C)C)c3cc(F)ccc32)cc1` (stereo not given): the concentration giving a half-maximal response (EC50) entry is reported as “Not Active”.

Still in this experiment, the particulars now being: Homo sapiens, NALM16, 72 h; read-out: EC50.
As for `COc1cc(/C=C2/C(C)=C(C(C)C(=O)NCc3ccccc3)c3cc(F)ccc32)cc(OC)c1OC` (stereo not given), the half-maximal effective concentration (EC50) was determined as 8 µM.
Still for that read-out and setting: the same measure for `CSc1ccc(/C=C2/C(C)=C(C(C)C(=O)N(CCCNC(C)C)C(C)C)c3cc(F)ccc32)cc1` (stereo not given): 1.5 µM; for `CSc1ccc(/C=C2/C(C)=C(C(C)C(=O)N3CCN(CCN(C)C)CC3)c3cc(F)ccc32)cc1` (stereo not given): 2.1 µM.

Another experiment relates to Raji. Nature of the experiment: Growth inhibition of human Raji cells measured after 72 hrs by Celltiter-Glo reagent based assay. The class given is functional, cell-based. The note with it: Homo sapiens, Raji, 72 h; read-out: EC50. Summed up: as §1
Take `COc1cc(/C=C2/C(C)=C(C(C)C(=O)NCc3ccccc3)c3cc(F)ccc32)cc(OC)c1OC` (stereo not given): the half-maximal effective concentration (EC50) stood at 13 µM.

The experiment is the same for the next values; noted with them: raji.
For `CSc1ccc(/C=C2/C(C)=C(C(C)C(=O)N(CCCNC(C)C)C(C)C)c3cc(F)ccc32)cc1` (stereo not given), the concentration giving a half-maximal response (EC50) entry is given as “Not Active”.
With `CSc1ccc(/C=C2/C(C)=C(C(C)C(=O)N(CCNC(C)C)C(C)C)c3cc(F)ccc32)cc1` (stereo not given), the half-maximal effective concentration (EC50) result is listed as “Not Active”.
For `CSc1ccc(/C=C2/C(C)=C(C(C)C(=O)N3CCN(CCN(C)C)CC3)c3cc(F)ccc32)cc1` (stereo not given), the EC50 entry is on record as “Not Active”.

Another experiment has as its system Jurkat E6.1. Nature of the experiment: Growth inhibition of human Jurkat E6-1 cells measured after 72 hrs by Celltiter-Glo reagent based assay. The class given is functional, cell-based. The note with it: Homo sapiens, Jurkat E6.1, 72 h; read-out: EC50. Summed up: as §1
On to `COc1cc(/C=C2/C(C)=C(C(C)C(=O)NCc3ccccc3)c3cc(F)ccc32)cc(OC)c1OC` (stereo not given), for which the EC50 came to 7.7 µM.

The same experiment, now with this note: jurkat e6.1.
Regarding `CSc1ccc(/C=C2/C(C)=C(C(C)C(=O)N(CCCNC(C)C)C(C)C)c3cc(F)ccc32)cc1` (stereo not given), the 50% effective concentration (EC50) entry is given as “Not Active”.
Take `CSc1ccc(/C=C2/C(C)=C(C(C)C(=O)N(CCNC(C)C)C(C)C)c3cc(F)ccc32)cc1` (stereo not given): the 50% effective concentration (EC50) result is reported as “Not Active”.
On the same count and under the same terms, the same measure for `CSc1ccc(/C=C2/C(C)=C(C(C)C(=O)N3CCN(CCN(C)C)CC3)c3cc(F)ccc32)cc1` (stereo not given): “Not Active”.

The next experiment has as its system REH. Nature of the experiment: Growth inhibition of human REH cells measured after 72 hrs by CellTiter-Glo reagent based assay. Conditions: Homo sapiens, REH, 72 h; read-out: EC50. The class given is functional, cell-based. Summed up:
as §1
As to `COc1cc(/C=C2/C(C)=C(C(C)C(=O)NCc3ccccc3)c3cc(F)ccc32)cc(OC)c1OC` (stereo not given), the half-maximal effective concentration (EC50) came to 7 µM.

Still in this experiment, the particulars now being: reh.
With `CSc1ccc(/C=C2/C(C)=C(C(C)C(=O)N(CCCNC(C)C)C(C)C)c3cc(F)ccc32)cc1` (stereo not given), the half-maximal effective concentration (EC50) entry is “Not Active”.
Consider `CSc1ccc(/C=C2/C(C)=C(C(C)C(=O)N(CCNC(C)C)C(C)C)c3cc(F)ccc32)cc1` (stereo not given), for which the 50% effective concentration (EC50) entry is “Not Active”.
For `CSc1ccc(/C=C2/C(C)=C(C(C)C(=O)N3CCN(CCN(C)C)CC3)c3cc(F)ccc32)cc1` (stereo not given), the half-maximal effective concentration (EC50) result is “Not Active”.

The next experiment has as its system 697. Nature of the experiment: Growth inhibition of human 697 cells after 72 hrs by CellTiter-Glo reagent based assay. The class given is functional, cell-based. The note with it: 697. Summed up: as §1
On to `CSc1ccc(/C=C2/C(C)=C(C(C)C(=O)N(CCCNC(C)C)C(C)C)c3cc(F)ccc32)cc1` (stereo not given), for which the concentration giving a half-maximal response (EC50) result was “Not Active”.
With `CSc1ccc(/C=C2/C(C)=C(C(C)C(=O)N(CCNC(C)C)C(C)C)c3cc(F)ccc32)cc1` (stereo not given), the concentration for a half-maximal effect (EC50) result is reported as “Not Active”.
Still for that read-out and setting: as for `CSc1ccc(/C=C2/C(C)=C(C(C)C(=O)N3CCN(CCN(C)C)CC3)c3cc(F)ccc32)cc1` (stereo not given), the entry is “Not Active”.

The experiment is the same for the next values; noted with them: Homo sapiens, 697, 72 h; read-out: EC50.
On to `COc1cc(/C=C2/C(C)=C(C(C)C(=O)NCc3ccccc3)c3cc(F)ccc32)cc(OC)c1OC` (stereo not given), for which the EC50 was 6.1 µM.

Another experiment deals with BJ. Nature of the experiment: Growth inhibition of human BJ cells after 72 hrs by CellTiter-Glo reagent based assay. The class given is cell-based.
Settings: not given
As for `COc1cc(/C=C2/C(C)=C(C(C)C(=O)NCc3ccccc3)c3cc(F)ccc32)cc(OC)c1OC` (stereo not given), the EC50 was above 7.57 µM.
In turn, `CSc1ccc(/C=C2/C(C)=C(C(C)C(=O)N(CCCNC(C)C)C(C)C)c3cc(F)ccc32)cc1` (stereo not given) gave a concentration giving a half-maximal response (EC50) above 7.57 µM.
Regarding `CSc1ccc(/C=C2/C(C)=C(C(C)C(=O)N(CCNC(C)C)C(C)C)c3cc(F)ccc32)cc1` (stereo not given), the concentration giving a half-maximal response (EC50) was above 7.57 µM.
Regarding `CSc1ccc(/C=C2/C(C)=C(C(C)C(=O)N3CCN(CCN(C)C)CC3)c3cc(F)ccc32)cc1` (stereo not given), the concentration for a half-maximal effect (EC50) was above 7.57 µM.
